Reference: ChEMBL document CHEMBL2157910, “Structure-activity relationship studies of 4-benzyl-1H-pyrazol-3-yl β-d-glucopyranoside derivatives as potent and selective sodium glucose co-transporter 1 (SGLT1) inhibitors with therapeutic activity on postprandial hyperglycemia” (Bioorg Med Chem, 2012)
pIC50: −log10 of the molar value. Values after ≈ are worked out from the molar mass of the structure shown.

Legend:
[1] = target: T1, Sodium/glucose cotransporter 2 (Homo sapiens, UniProt P31639); test: Inhibition of human SGLT2 expressed in COS7 cells assessed as reduction of [14C]-AMG uptake; assay type: cell-based, COS-7
T1 sequence (P31639 whole entry): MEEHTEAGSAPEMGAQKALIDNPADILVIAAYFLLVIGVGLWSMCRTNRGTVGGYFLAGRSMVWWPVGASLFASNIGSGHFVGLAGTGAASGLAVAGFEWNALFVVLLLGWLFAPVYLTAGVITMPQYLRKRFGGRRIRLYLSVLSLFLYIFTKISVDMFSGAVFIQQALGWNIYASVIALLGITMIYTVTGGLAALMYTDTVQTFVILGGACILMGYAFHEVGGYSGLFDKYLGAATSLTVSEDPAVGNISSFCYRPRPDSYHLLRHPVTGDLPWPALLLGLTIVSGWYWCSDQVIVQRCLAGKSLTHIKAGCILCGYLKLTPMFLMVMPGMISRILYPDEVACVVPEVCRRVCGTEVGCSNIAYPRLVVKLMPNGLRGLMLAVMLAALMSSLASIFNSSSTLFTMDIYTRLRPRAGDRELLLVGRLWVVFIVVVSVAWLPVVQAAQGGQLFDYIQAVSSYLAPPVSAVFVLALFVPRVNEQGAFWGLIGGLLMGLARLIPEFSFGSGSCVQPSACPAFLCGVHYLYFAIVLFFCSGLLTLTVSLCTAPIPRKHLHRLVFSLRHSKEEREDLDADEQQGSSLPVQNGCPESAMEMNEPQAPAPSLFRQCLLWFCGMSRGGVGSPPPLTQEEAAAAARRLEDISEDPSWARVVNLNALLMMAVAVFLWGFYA

[2] = Solubility of the compound in distilled water; assay type: physicochemical
In short: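 Solubility measured in distilled water, with filtrate concentration quantified by HPLC.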

[3] = target: T2, Sodium/glucose cotransporter 1 (Rattus norvegicus, UniProt P53790); test: Inhibition of rat SGLT1 expressed in COS7 cells assessed as reduction of [14C]-AMG uptake; assay type: cell-based, COS-7
T2 sequence (P53790 whole entry): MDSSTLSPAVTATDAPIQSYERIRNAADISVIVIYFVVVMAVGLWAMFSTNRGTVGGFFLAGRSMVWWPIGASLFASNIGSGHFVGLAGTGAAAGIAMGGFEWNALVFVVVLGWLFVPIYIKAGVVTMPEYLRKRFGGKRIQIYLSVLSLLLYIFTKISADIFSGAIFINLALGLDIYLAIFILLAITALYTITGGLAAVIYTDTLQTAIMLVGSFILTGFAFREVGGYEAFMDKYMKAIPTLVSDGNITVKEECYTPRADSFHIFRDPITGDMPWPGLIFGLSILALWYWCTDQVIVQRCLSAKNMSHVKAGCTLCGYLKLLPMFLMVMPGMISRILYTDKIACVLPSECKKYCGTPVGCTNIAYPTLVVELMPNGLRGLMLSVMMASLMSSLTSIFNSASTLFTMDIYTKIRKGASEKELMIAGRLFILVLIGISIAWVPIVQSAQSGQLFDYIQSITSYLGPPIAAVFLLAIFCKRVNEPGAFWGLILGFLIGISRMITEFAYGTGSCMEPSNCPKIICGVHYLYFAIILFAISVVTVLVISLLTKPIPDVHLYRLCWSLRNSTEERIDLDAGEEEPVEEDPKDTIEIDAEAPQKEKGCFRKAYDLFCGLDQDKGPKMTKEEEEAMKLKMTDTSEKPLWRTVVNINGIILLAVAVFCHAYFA

[4] = target: T3, Sodium/glucose cotransporter 2 (Rattus norvegicus, UniProt P53792); test: Inhibition of rat SGLT2 expressed in COS7 cells assessed as reduction of [14C]-AMG uptake; assay type: cell-based, COS-7
T3 sequence (P53792 whole entry): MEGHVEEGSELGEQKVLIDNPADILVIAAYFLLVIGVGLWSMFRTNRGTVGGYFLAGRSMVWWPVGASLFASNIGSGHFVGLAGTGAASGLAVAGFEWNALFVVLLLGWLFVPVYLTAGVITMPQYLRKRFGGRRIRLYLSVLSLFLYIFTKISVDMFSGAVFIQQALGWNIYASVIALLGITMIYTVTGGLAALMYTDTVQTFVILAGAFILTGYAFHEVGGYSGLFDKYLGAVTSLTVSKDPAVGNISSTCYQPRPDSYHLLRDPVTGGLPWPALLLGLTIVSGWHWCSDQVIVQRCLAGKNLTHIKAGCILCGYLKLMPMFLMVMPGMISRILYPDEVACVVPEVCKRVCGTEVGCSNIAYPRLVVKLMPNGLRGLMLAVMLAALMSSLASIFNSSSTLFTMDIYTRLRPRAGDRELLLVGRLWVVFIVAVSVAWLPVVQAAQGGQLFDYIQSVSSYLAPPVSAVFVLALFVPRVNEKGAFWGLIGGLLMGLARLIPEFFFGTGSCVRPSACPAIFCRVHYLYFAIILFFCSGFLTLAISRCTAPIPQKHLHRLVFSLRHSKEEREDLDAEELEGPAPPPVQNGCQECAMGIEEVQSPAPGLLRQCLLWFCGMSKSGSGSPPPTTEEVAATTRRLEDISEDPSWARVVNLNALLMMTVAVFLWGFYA

[5] = Metabolic stability of the compound in rat intestinal microsomes assessed as compound remaining at 50 uM after 30 mins; assay type: ADME, Intestine
In short: (§1)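 50 µM final compound incubated at 37 °C with 0.8 mg/mL rat intestinal microsomes, 1 mg/mL NADPH, 50 mM ammonium acetate (pH 5.0) and 10 mM MgCl2. Levels measured by LC–MS at 0, 30 and 60 min; reported as % remaining relative to 0 min.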

[6] = Metabolic stability of the compound in rat intestinal microsomes assessed as compound remaining at 50 uM after 60 mins; assay type: ADME, Intestine; in short: as §1
Rattus norvegicus = test: Toxicity in Wistar rat assessed as overnight urinary glucose excretion at 10 mg/kg, po; assay type: organism-based, Urine; design: dose 10 mg/kg, route oral; conditions: in vivo
In short: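 Male Wistar rats (8 weeks) in metabolic cages, fasted 08:00 to next morning. At 16:00 they received 10 mg/kg orally in 0.5% CMC or vehicle, and urine was collected until 08:00. Urine glucose by glucose oxidase; n = 5; F-test then Student's t or Welch's test versus vehicle.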

[7] = intestinal microsomes, read-out: Stability

Row | Structure (SMILES) | pIC50 [1] | other results
1 | CCc1[nH]nc(O[C@@H]2O[C@H](CO)[C@@H](O)[C@H](O)[C@H]2O)c1Cc1ccccc1OCc1ccccc1 | 4.86 | 
2 | CC(C)c1[nH]nc(O[C@@H]2O[C@H](CO)[C@@H](O)[C@H](O)[C@H]2O)c1Cc1ccccc1 | 5.69 | solubility [2]: 19000 µg/mL (≈ 50.2 mM)
3 | CC(C)c1n[nH]c(O[C@@H]2O[C@H](CO)[C@@H](O)[C@H](O)[C@H]2O)c1Cc1ccccc1F | 5.86 | 
4 | CC(C)c1[nH]nc(O[C@@H]2O[C@H](CO)[C@@H](O)[C@H](O)[C@H]2O)c1Cc1ccccc1O | 4.12 | 
5 | OC[C@H]1O[C@@H](Oc2[nH]nc(C(F)(F)F)c2Cc2ccc(O)cc2)[C@H](O)[C@@H](O)[C@@H]1O | 6.81 | 
6 | Cc1cc(O)ccc1Cc1c(C(C)C)n[nH]c1O[C@@H]1O[C@H](CO)[C@@H](O)[C@H](O)[C@H]1O | 5.16 | pIC50 [3]: 6.74; pIC50 [4]: 5.36
7 | CC(C)c1[nH]nc(O[C@@H]2O[C@H](CO)[C@@H](O)[C@H](O)[C@H]2O)c1Cc1ccccc1C#N | 4.18 | 
8 | Cc1ccccc1Cc1c(C(C)C)n[nH]c1O[C@@H]1O[C@H](CO)[C@@H](O)[C@H](O)[C@H]1O | 4.73 | 
9 | OC[C@H]1O[C@@H](Oc2n[nH]c(C(F)(F)F)c2Cc2ccccc2O)[C@H](O)[C@@H](O)[C@@H]1O | 4.83 | 
10 | COc1ccccc1Cc1c(O[C@@H]2O[C@H](CO)[C@@H](O)[C@H](O)[C@H]2O)n[nH]c1C(C)C | 3.69 | 
11 | CC(C)c1[nH]nc(O[C@@H]2O[C@H](CO)[C@@H](O)[C@H](O)[C@H]2O)c1Cc1ccccc1OCc1ccccc1 | 4.13 | pIC50 [3]: 6.51; pIC50 [4]: 4.00; remaining at 0.5 h, 50 µM [5, 7]: 71%; remaining at 1 h, 50 µM [6, 7]: 51%; solubility [2]: 240 µg/mL (≈ 0.495 mM); Activity (Rattus norvegicus): 0.4 mg
12 | CCc1ccccc1Cc1c(O[C@@H]2O[C@H](CO)[C@@H](O)[C@H](O)[C@H]2O)n[nH]c1C(C)C | 4.85 | 
13 | OC[C@H]1O[C@@H](Oc2n[nH]c(C(F)(F)F)c2Cc2ccccc2OCc2ccccc2)[C@H](O)[C@@H](O)[C@@H]1O | 4.85 | pIC50 [3]: 6.64; pIC50 [4]: 4.39; Stability ([5]; microsomes, 0.5 h, 50 µM): Unstable; Stability ([6]; microsomes, 1 h, 50 µM): Unstable
14 | CC(C)(C)c1[nH]nc(O[C@@H]2O[C@H](CO)[C@@H](O)[C@H](O)[C@H]2O)c1Cc1ccccc1OCc1ccccc1 | 4.19 | 
15 | CC(C)c1[nH]nc(O[C@@H]2O[C@H](CO)[C@@H](O)[C@H](O)[C@H]2O)c1Cc1ccc(F)cc1 | 5.38 | 
16 | CC(C)c1[nH]nc(O[C@@H]2O[C@H](CO)[C@@H](O)[C@H](O)[C@H]2O)c1Cc1ccc(C#N)cc1 | 5.45 | 
